# Reference: ChEMBL document CHEMBL4622841, “Structural modifications of indolinones bearing a pyrrole moiety and discovery of a multi-kinase inhibitor with potent antitumor activity” (Bioorg Med Chem, 2020)
# pIC50: −log10 of the molar value.
# Key:
# [1] = molecular target: Platelet-derived growth factor receptor beta (Homo sapiens, UniProt P09619); experiment: Inhibition of N-terminal GST-fused human PDGFRbeta cytoplasmic domain (557 to 1106 (end) residues) expressed in baculovirus expression system using FAM-labeled peptide and ATP as substrate preincubated for 10 mins followed by substrate addition measured after 1 hr by mobility shift assay
# Platelet-derived growth factor receptor beta, sequence (P09619 whole entry, the tested form may be a part): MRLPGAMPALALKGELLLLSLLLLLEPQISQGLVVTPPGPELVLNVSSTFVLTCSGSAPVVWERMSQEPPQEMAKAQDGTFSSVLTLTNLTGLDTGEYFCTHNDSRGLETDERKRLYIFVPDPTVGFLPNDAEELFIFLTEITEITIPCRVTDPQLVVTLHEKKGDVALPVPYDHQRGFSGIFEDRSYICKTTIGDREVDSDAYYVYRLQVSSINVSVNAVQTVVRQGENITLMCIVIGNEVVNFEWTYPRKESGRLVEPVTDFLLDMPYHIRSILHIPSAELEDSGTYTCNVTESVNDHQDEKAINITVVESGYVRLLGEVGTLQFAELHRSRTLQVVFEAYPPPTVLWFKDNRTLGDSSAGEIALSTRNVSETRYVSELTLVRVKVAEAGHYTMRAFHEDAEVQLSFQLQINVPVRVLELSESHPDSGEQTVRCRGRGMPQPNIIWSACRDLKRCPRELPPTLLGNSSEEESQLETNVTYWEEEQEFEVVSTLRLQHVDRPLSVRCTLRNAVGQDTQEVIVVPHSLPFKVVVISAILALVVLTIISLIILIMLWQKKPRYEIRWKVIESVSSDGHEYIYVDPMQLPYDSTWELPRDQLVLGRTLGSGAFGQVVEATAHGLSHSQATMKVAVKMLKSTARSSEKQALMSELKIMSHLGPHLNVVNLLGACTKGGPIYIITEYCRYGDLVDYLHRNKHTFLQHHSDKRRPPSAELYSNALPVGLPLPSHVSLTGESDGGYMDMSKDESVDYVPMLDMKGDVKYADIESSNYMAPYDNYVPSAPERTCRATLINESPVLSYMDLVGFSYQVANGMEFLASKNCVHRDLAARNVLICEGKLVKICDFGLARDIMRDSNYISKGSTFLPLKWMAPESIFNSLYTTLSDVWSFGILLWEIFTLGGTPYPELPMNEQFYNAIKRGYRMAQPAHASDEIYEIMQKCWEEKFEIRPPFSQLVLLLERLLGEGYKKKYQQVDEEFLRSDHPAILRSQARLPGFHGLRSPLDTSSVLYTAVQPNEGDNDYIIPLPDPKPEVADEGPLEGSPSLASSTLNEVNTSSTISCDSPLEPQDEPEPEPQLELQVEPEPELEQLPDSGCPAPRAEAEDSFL
# [2] = molecular target: Vascular endothelial growth factor receptor 2 (Homo sapiens, UniProt P35968); experiment: Inhibition of N-terminal GST fused human VEGFR2 cytoplasmic domain (790 to 1356 (end) residues) expressed in baculovirus expression system using FAM-labeled peptide and ATP as substrate preincubated for 10 mins followed by substrate addition measured after 1 hr by mobility shift assay
# Vascular endothelial growth factor receptor 2, sequence (P35968 whole entry, the tested form may be a part): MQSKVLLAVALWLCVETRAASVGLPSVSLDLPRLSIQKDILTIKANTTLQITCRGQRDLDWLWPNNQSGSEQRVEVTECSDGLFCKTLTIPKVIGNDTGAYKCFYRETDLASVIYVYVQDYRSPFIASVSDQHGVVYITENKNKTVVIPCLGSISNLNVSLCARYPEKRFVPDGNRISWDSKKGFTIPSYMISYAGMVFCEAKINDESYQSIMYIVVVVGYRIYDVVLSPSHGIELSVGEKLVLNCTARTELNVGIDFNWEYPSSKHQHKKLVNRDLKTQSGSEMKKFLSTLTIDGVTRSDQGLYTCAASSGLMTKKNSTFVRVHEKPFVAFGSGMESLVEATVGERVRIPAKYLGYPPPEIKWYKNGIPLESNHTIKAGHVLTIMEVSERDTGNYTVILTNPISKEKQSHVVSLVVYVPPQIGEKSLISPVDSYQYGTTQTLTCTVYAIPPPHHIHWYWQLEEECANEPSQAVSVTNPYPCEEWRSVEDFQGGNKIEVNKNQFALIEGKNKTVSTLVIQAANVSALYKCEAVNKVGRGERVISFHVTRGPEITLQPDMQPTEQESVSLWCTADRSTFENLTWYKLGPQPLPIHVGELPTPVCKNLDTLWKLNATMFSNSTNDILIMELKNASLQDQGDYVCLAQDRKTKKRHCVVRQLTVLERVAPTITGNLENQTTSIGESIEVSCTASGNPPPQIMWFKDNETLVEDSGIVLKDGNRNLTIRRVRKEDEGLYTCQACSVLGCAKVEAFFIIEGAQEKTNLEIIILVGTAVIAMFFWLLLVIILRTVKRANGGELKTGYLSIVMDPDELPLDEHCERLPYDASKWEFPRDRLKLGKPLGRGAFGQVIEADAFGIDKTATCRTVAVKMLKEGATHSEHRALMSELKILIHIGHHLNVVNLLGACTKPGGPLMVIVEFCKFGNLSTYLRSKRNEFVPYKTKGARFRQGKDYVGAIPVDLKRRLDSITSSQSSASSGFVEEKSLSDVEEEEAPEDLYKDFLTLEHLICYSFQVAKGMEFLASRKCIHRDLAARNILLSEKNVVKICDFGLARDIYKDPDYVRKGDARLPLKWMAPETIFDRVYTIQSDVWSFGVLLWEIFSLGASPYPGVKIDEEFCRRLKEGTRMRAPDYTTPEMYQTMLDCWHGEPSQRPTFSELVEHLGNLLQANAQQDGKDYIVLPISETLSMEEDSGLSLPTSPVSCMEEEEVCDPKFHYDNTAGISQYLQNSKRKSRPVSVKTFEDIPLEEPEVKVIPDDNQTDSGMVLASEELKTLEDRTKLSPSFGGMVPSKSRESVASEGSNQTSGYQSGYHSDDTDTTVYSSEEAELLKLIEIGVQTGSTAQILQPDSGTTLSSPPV
# [3] = Intrinsic clearance in human liver microsomes; assay type: ADME, Microsome; conditions: read-out: CLH
# [4] = Toxicity in nu/nu mouse xenografted with human HT-29 cells assessed as effect on body weight at 100 mg/kg, po qd for 18 days; assay type: organism-based; conditions: in vivo, 432 h
# How it was run: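 Female nu/nu mice, 4–6 weeks old, implanted subcutaneously in the right flank with HT-29 cells (2×10⁶/mL). Once tumours reached 200 mm³, mice randomised to groups (n = 6) and dosed orally once daily at 100 mg/kg for 18 days. Body weight monitored during treatment. Results given as mean ± SD.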
# [5] = molecular target: Cyclin-dependent kinase 2 (Homo sapiens, UniProt P24941); experiment: Inhibition of CDK2 (unknown origin) using FAM-labeled peptide and ATP as substrate preincubated for 10 mins followed by substrate addition measured after 1 hr by mobility shift assay
# [6] = Inhibition of N-terminal GST-tagged human recombinant PDGFRalpha D842I mutant expressed in baculovirus-infected Sf9 cells using FAM-labeled peptide and ATP as substrate preincubated for 10 mins followed by substrate addition measured after 1 hr by mobility shift assay
# HT-29 = experiment: Antitumor activity against human HT-29 cells xenografted in nu/nu mouse assessed as tumour growth inhibition at 100 mg/kg, po qd for 18 days and measured twice per week by vernier caliper method; assay type: functional; conditions: HT-29, po, 432 h, read-out: TGI
# [7] = Half life in human liver microsomes; assay type: ADME, Microsome
# [8] = Inhibition of GST-tagged human recombinant VEGFR3 cytoplasmic domain (800 to 1297 residues) Q890H/V1128L/H1146R mutant expressed in baculovirus expression system using FAM-labeled peptide and ATP as substrate preincubated for 10 mins followed by substrate addition measured after 1 hr by mobility shift assay
# [9] = molecular target: Tyrosine-protein kinase Lyn (Homo sapiens, UniProt P07948); experiment: Inhibition of LYN (unknown origin) using FAM-labeled peptide and ATP as substrate preincubated for 10 mins followed by substrate addition measured after 1 hr by mobility shift assay
# Tyrosine-protein kinase Lyn, sequence (P07948 whole entry): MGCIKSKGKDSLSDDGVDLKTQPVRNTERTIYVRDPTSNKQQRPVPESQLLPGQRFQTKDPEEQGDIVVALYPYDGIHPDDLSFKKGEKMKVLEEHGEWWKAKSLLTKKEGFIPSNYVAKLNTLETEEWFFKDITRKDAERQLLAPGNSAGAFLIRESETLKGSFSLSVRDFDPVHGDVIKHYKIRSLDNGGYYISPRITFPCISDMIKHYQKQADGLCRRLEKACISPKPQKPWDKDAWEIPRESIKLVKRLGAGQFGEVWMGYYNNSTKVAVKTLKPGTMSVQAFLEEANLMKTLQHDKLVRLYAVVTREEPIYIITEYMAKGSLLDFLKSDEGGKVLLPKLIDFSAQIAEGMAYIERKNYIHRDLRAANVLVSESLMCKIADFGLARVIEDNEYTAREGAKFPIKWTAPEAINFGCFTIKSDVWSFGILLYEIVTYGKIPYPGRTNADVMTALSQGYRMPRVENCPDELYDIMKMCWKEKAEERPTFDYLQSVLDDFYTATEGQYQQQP
SMILES,pIC50 [1],also measured
COC(=O)c1ccc2c(c1)NC(=O)/C2=C(\Nc1cnc(-n2cccc2CN2CCN(C)CC2)c(C)c1)c1ccccc1,< 6.52,pIC50 [2]: < 6.00
COC(=O)c1ccc2c(c1)NC(=O)/C2=C(\Nc1ccc(-n2cccc2CN2CCN(C)CC2)nc1)c1ccccc1,6.94,–
COC(=O)c1ccc2c(c1)NC(=O)/C2=C(\Nc1ccc(-n2cccc2CN2CCN(C)CC2)cc1)c1ccccc1,7.26,–
COC(=O)c1ccc2c(c1)NC(=O)/C2=C(\Nc1ccc(N(C)C(=O)CN2CCN(C)CC2)cc1)c1ccccc1 [NINTEDANIB],–,CLint scaled [3]: 63.5 mL/min/kg; Activity [4]: Non-Toxic; pIC50 [5]: < 6.00; pIC50 [6]: 8.72; inhibition in vivo at 100 mg/kg (HT-29): 44.3%; half-life [7]: 27.4 min; pIC50 [8]: 8.52; pIC50 [9]: 7.26
COC(=O)c1ccc2c(c1)NC(=O)/C2=C(\Nc1ccc(-n2cccc2CN(C)C)cc1)c1ccccc1,7.96,–
COC(=O)c1ccc2c(c1)NC(=O)/C2=C(\Nc1ccc(-n2cccc2CN(C)C)c(C)c1)c1ccccc1,7.51,–
COC(=O)c1ccc2c(c1)NC(=O)/C2=C(\Nc1ccc(-n2c(C)ccc2CN(C)C)cc1)c1ccccc1,7.34,–
COC(=O)c1ccc2c(c1)NC(=O)/C2=C(\Nc1ccc(-n2cccc2CN2CCN(C)CC2)c(C)c1)c1ccccc1,6.69,–
COC(=O)c1ccc2c(c1)NC(=O)/C2=C(\Nc1ccc(-n2c(C)ccc2CN2CCOCC2)cc1)c1ccccc1,7.43,–
COC(=O)c1ccc2c(c1)NC(=O)/C2=C(\Nc1ccc(-n2c(C)ccc2CN2CCN(C)CC2)nc1)c1ccccc1,6.91,–
CCN(CC)Cc1ccc(C)n1-c1ccc(N/C(=C2\C(=O)Nc3cc(C(=O)OC)ccc32)c2ccccc2)cc1,7.62,–
COC(=O)c1ccc2c(c1)NC(=O)/C2=C(\Nc1ccc(-n2c(C)ccc2CN(C)C)nc1)c1ccccc1,7.49,–
COC(=O)c1ccc2c(c1)NC(=O)/C2=C(\Nc1ccc(-n2cccc2CN(C)C)nc1)c1ccccc1,7.59,–
COC(=O)c1ccc2c(c1)NC(=O)/C2=C(\Nc1cnc(-n2cccc2CN(C)C)c(C)c1)c1ccccc1,7.15,pIC50 [2]: < 6.00
